In ChEMBL document CHEMBL4513216, “Probing the Open Global Health Chemical Diversity Library for Multistage-Active Starting Points for Next-Generation Antimalarials” (ACS Infect Dis, 2020):

Assay: Toxicity liver stage against HepG2, at 10uM
Type: cell-based
Design: test concentration 10 uM, cell line HepG2-A16-CD81EGFP
Conditions: human, HepG2-A16-CD81EGFP cells; read-out: INHIBITION
In short: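 Uninfected HepG2-A16-CD81EGFP cells, 3 × 10^3 per well, 1536-well, plated on prespotted compound at 10 μM final, parasite-free screening media added to match infected plates; puromycin 10 μM positive, DMSO 0.5% negative; run in parallel with 48 h PbLuc assay at 37 °C, 5% CO2; viability by CellTiter-Glo luminescence, normalized to controls.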

Compared with `CC(C)CNC(=O)Nc1cccc(OCC#N)c1`, `Cc1cccc(C)c1OCCNC(=O)NC(C)c1nncn1C` (stereo not drawn) is higher in cytotoxicity at 10 µM: -0.353% for the first, 7.8% for the second.

First: CC(=O)N1CCC(CCNC(C)c2cc(C)cc(C)c2)CC1 (stereo not drawn)
Second: CSc1cccc(CN2CCC(CCC(=O)NCCN(C)C)CC2)c1
The cytotoxicity at 10 µM of the first is higher: -9.8% for the first, -11.9% for the second.

Going from `CN1CC(C(=O)NCc2ccc(Br)cc2F)CC1=O` (stereo not drawn) to `CCOc1ccc(Br)cc1C1CCCCN1` (stereo not drawn), the cytotoxicity at 10 µM falls from 9.01% to 7.16%.

First: Cc1ccc(S(N)(=O)=O)cc1C(=O)N1CCc2c(ncnc2N(C)C)C1
Second: CN(C)S(=O)(=O)N1CCN(C(=O)c2cc(-c3ccccc3)[nH]n2)CC1
The cytotoxicity at 10 µM of the first is lower: -2.71% for the first, -0.665% for the second.

Compared with `CCN(CC(=O)NC(C)C)S(=O)(=O)N1CCCC(C)C1` (stereo not drawn), `CC1=NN(CC(=O)N2CC[C@@H]3[C@@H](CCC(=O)N3CC(C)C)C2)CC1` is lower in cytotoxicity at 10 µM: 2.77% for the first, 0.88% for the second.

Going from `Cc1ccc(-c2nc(C(=O)N(C)CC(=O)N3CCCC3)cs2)c(C)c1` to `O=C(C1SCCc2sccc21)N1CCCCC1` (stereo not drawn), the cytotoxicity at 10 µM rises from -2.28% to 9.78%.

Going from `CS(=O)(=O)N1CCC(C(=O)NC(Cc2ccsc2)c2ccccn2)CC1` (stereo not drawn) to `CCC(C)CNC(=O)[C@@H]1CCCN1c1nccc(Nc2ccccc2)n1` (stereo partly drawn), the cytotoxicity at 10 µM rises from -2.91% to 3.57%.

Going from `CC(CN1CCOCC1)NC(=O)Nc1cccnc1-n1cccn1` (stereo not drawn) to `Cc1nccn1CCNC(=O)C1(C)CC(c2ccccc2)=NO1` (stereo not drawn), the cytotoxicity at 10 µM rises from -1.7% to 8.46%.

Compared with `Cn1cccc1C(=O)N1C[C@@H](OCc2cccnc2)[C@H]2OCCC[C@H]21`, `Cn1cc(C(=O)CC2CCCN2C(=O)c2c[nH]c3ccccc23)cn1` (stereo not drawn) is lower in cytotoxicity at 10 µM: 7.06% for the first, -1.39% for the second.

Compared with `CC(C)c1nnc(CN(C)C(c2ccccc2)c2ccc(F)cc2)o1` (stereo not drawn), `CC(C)c1nn(C)c(N(C)C)c1CNCc1ccccc1CN(C)C` is lower in cytotoxicity at 10 µM: 15.5% for the first, 1.53% for the second.

First: CCC(O)Cn1nc(CCSC)nc1-c1ccc2c(c1)OCCO2 (stereo not drawn)
Second: Cn1cc(CN2CCC3(CC(=O)N(c4ccc5c(c4)OCO5)C3)C2)cn1 (stereo not drawn)
The cytotoxicity at 10 µM of the first is higher: -0.268% for the first, -4.97% for the second.

Going from `Cc1nc(C)n(CC(C)C(=O)N2CCC(CN3CCOCC3)CC2)n1` (stereo not drawn) to `Cc1oncc1C(=O)N1CC[C@H]2[C@H](C[C@@H](CN3CCCC3)N2C)C1`, the cytotoxicity at 10 µM falls from 0.635% to 0.286%.

Going from `CC(CCn1cccn1)NCc1n[nH]c2c1CCCCC2` (stereo not drawn) to `CCn1ccnc1CN1CCCN(C(=O)c2ccsc2)CC1`, the cytotoxicity at 10 µM falls from -3.98% to -6.63%.

Going from `O=C1CCCN1CCCC(=O)N1CCC2(CC1)[C@H](O)C[C@@H]2O` to `CN1CCN(C)C2(CCN(Cc3ccc(C4CCCCO4)o3)CC2)C1` (stereo not drawn), the cytotoxicity at 10 µM rises from -2.38% to 0.0773%.

Going from `CC(NC(=O)NCCCN(C)C)c1ccc2c(c1)CCC(=O)N2` (stereo not drawn) to `CNc1nc2c(s1)C(=O)CN(C(=O)NCCc1ccccc1)C2`, the cytotoxicity at 10 µM rises from -8.03% to -7.38%.

Compared with `CO[C@H]1CN(S(=O)(=O)c2cn(C)cn2)[C@@H]2CCCO[C@H]12`, `CC(=O)N1C[C@H]2CCCN(Cc3ccc(C)o3)[C@H]2C1` is higher in cytotoxicity at 10 µM: -132% for the first, -1.36% for the second.

First: N#Cc1ccc(C(=O)NS(=O)(=O)c2ccc(C#N)c(Cl)c2)cc1
Second: COc1ccc(C(=O)Nc2c(C)nn(C(C)C)c2C)cc1
The cytotoxicity at 10 µM of the first is higher: 5.44% for the first, -3.13% for the second.

First: COc1ccc(CN(C)[C@@H]2CN(C(=O)c3cncs3)C[C@H]2O)cc1
Second: CN(C(=O)c1ccc(NC(=O)c2cc[nH]n2)cc1)C1CCCCC1
The cytotoxicity at 10 µM of the first is lower: -12.4% for the first, -2.98% for the second.

Going from `CC(C)c1noc(CS(=O)(=O)CC(=O)NCc2cccs2)n1` to `CC(C)c1nccc([C@@H]2C[C@@H]3CCN(Cc4ccco4)C[C@H]3O2)n1`, the cytotoxicity at 10 µM falls from 2.71% to 1.1%.

Compared with `CC(=O)N1C[C@H]2CC[C@@H](C1)N(S(=O)(=O)c1ccc(F)cc1Cl)C2`, `Cc1cccc(S(=O)(=O)N2CCCC3(CCCN3S(C)(=O)=O)C2)c1` (stereo not drawn) is higher in cytotoxicity at 10 µM: -0.756% for the first, 7.28% for the second.

First: CCOc1cc(C=Cc2ncc(C(=O)NC)s2)ccc1OC
Second: CC(NC(=O)Nc1nnc(-c2ccccn2)s1)C(=O)OC(C)(C)C (stereo not drawn)
The cytotoxicity at 10 µM of the first is higher: -0.58% for the first, -6.87% for the second.

With `O=C1NCC2(CCCN(C(=O)c3c[nH]nc3-c3cccs3)C2)O1` (stereo not drawn) the cytotoxicity at 10 µM was 8.32%.
